HTR2A ag: activates the mouse 5-HT2A serotonin receptor | CHO-K1 mHTR2A beta-arrestin complementation, luminescence; percent of 30 µM serotonin response | 0.66% of 360,000 active | P35363 | activation, % at 7.6 µM;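 active = activation above a run cutoff, the mean activation of all tested compounds plus 3 SD, cut at about 14% in these data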
CXCR6 block: inhibitors of human CXCR6 receptor; CHO-K1 PathHunter CXCR6 beta-arrestin, luminescence; inhibition, % at 20 µM; 0.36% of 360,000 active; in the data active = inhibition above about 34%, passing the limit was not always enough;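 note: antagonist mode with CXCL16 agonist at 10 nM final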
Target sequence (O00574 whole entry, looked up): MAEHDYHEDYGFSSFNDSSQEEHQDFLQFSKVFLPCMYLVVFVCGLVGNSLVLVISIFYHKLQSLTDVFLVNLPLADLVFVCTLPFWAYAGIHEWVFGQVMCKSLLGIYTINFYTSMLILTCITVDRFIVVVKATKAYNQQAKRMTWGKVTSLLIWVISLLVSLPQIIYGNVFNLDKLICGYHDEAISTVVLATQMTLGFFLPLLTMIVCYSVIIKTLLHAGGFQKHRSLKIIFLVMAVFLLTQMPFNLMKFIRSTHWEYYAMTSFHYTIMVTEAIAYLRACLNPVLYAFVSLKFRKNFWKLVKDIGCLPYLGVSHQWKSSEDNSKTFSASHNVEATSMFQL
APJ antagonist: antagonists of human APJ apelin receptor | AID 2521 | CHO-K1 APJ beta-arrestin complementation, luminescence | P35414 | 0.32% of 330,000 active | inhibition, % at 20 µM;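 active = inhibition above about 40% at 20 µM, limit read from the data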;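 note: cells challenged with 10 nM apelin-13 agonist together with compound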
EBI2 antag: EBI2 (human) antagonism | P32249 | inhibition, % at 5 µM | AID 651636 | EBI2 beta-arrestin recruitment, luminescence, 7a,25-OHC stimulated | 0.81% of 360,000 active; in the data active = inhibition above about 38%;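 note: enzyme fragment complementation signal reports receptor beta-arrestin coupling in cells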
APJ agonist: activates the human apelin receptor APJ; CHO-K1 APJ PathHunter beta-arrestin, luminescence; 0% DMSO wells, 100% apelin; activation, % at 20 µM; P35414; 0.11% of 330,000 active;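 active = activation more than six SD over the plate average, tested at 20 µM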
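system = engineered CHO-K1 APJ arrestin reporter cells | input = 1000 cells per well | timing = overnight seeding, 90 min compound at 25 °C, 1 h detection | measured by = enzyme-fragment complementation luminescence | read-out = beta-arrestin recruitment to APJ as agonist activity, luminescent signal | control set = negative DMSO alone, positive Apelin-13 at 10 nM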
CCR6 antag: blocks CCL20-driven beta-arrestin recruitment at human CCR6; inhibition, % at 20 µM; CHO-K1 CCR6 PathHunter beta-arrestin, luminescence, CCL20-stimulated; P51684; 0.49% of 340,000 active;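 active = compounds whose inhibition of the agonist-driven luminescence signal at 20 µM reaches about 50%, limit read from the data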;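 note: cells stimulated with CCL20 at 14 nM final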
A number is an active result; – = inactive; · = not tested or not shown; ! = not confirmed by another sample. The list is not random: actives were taken first. Their share in the collection is about 2.1%.

SMILES | HTR2A ag | CXCR6 block | APJ antagonist | EBI2 antag | APJ agonist | CCR6 antag
C[C@H](NC(=O)c1ccccc1)C(=O)N1CCN(Cc2ccc3c(c2)OCO3)CC1 | – | – | – | – | – | –
O=C(NC(=S)Nc1ccc(N2CCOCC2)cc1)c1ccc(Cl)cc1 | – | – | – | – | – | –
O=[N+]([O-])c1ccc(S(=O)Cc2ccccc2)c([N+](=O)[O-])c1 (stereo not drawn) | – | 92 | · | – | · | 102
Cc1cccc(C)c1NC(=S)NNc1ncc(C(F)(F)F)cc1Cl | – | – | – | – | – | –
CCNc1nc(NC(C)C)nc(N(C#N)C(C)C(=O)N(C)C)n1 (stereo not drawn) | – | – | – | – | – | –
c1ccc(Nc2nc(N3CCCCC3)nc(N3CCCCC3)n2)cc1 | – | – | – | – | – | –
CC(=O)c1nn(-c2ccccc2)cc1C(=O)c1ccc(C)cc1 | – | – | – | 56 | – | –
CC(C)(C)c1ccc(S(=O)(=O)/N=C2\C=C(NS(=O)(=O)c3ccccc3)C(=O)c3ccccc32)cc1 | – | – | – | – | – | 50
O=C(O)CCN1C(=O)/C(=C\c2ccc(-c3nc4ccccc4s3)o2)SC1=S | – | – | – | – | – | 53
Cc1ccc(S(=O)(=O)/N=C2\C=C(Nc3ccc(O)cc3)C(=O)c3ccccc32)cc1 | – | – | – | – | – | 63
COc1ccc(/C(N)=N/OC(=O)C2CCC(=O)N2S(=O)(=O)c2ccc(C)cc2)cc1OC (stereo not drawn) | – | – | – | – | – | –
O=C(NCc1ccccc1CN1CCCC1)C1CCN(C(=O)c2ccc(F)cc2)CC1 | – | – | – | – | – | –
O=C(/C=C/c1ccc(O)c(O)c1)c1ccccc1O | – | – | 43.1 | – | – | 52.1
O=C(CCC(=O)Nc1ccc(F)cc1)N/N=C/c1cc([N+](=O)[O-])ccc1O | – | – | – | – | – | 62.4
CC(=O)n1cc(C(C[N+](=O)[O-])SCCN)c2ccccc21 (stereo not drawn) | – | – | – | – | – | 60.0
O=C(N/N=C/c1cccc2nccnc12)c1ccccc1O | – | – | – | – | – | 66
C=CCn1c(Br)nc2c1c(=O)n(C)c(=O)n2C | – | – | – | – | – | –
O=C1C(Nc2ccccc2)=C/C(=N/S(=O)(=O)c2cccs2)c2ccccc21 | – | 42 | · | – | · | 64
Cc1ccc(NC2=C/C(=N/S(=O)(=O)c3cccs3)c3ccccc3C2=O)cc1 | – | – | – | – | – | 59
O=C1NN=C2CCCCCC12 (stereo not drawn) | – | – | · | – | · | ·
O=C(N=Nc1c(O)[nH]c2ccc([N+](=O)[O-])cc12)c1ccccc1Cl | – | – | – | – | – | –
COc1cc2c(cc1OC)C(c1ccc(-c3ccc(Cl)c(Cl)c3)o1)=NCC2 | – | – | – | 65.5 | – | –
Oc1c(Cl)cc(Cl)cc1/C=N/Nc1ncc(Br)cn1 | – | 62 | – | 76 | – | 74
O=C(Nc1c(C(=O)N2CCOCC2)cnn1-c1ccccc1)c1ccccc1 | – | – | – | – | – | –
COc1ccc([C@H]2CC(=O)C=C(c3ccc4[nH]ccc4c3)C2)cc1OC | – | – | – | – | – | –
SMILES | HTR2A ag | CXCR6 block | APJ antagonist | EBI2 antag | APJ agonist | CCR6 antag
O=C1C=C(c2ccc(-c3ccccc3)c(F)c2)C[C@@H](c2ccc(F)cc2)C1 | – | – | – | – | – | –
COc1ccc(CNCCCn2cnc3c(SC)ncnc32)cc1 | – | – | · | – | · | ·
Cc1nn(Cc2ccc(F)cc2)c(C)c1NC(=O)c1cnn2c1NC(c1cccs1)CC2C(F)(F)F (stereo not drawn) | – | – | – | 37 | – | –
CN(C)c1cc(Nc2ccc(O)cc2)c([N+](=O)[O-])c2nonc12 | – | – | – | – | – | –
O=S(=O)(Nc1ccc(NS(=O)(=O)c2ccccc2)cc1)c1ccccc1 | – | – | · | – | · | ·
O=C(Nc1c(C(=O)N2CCOCC2)cnn1-c1ccccc1)c1ccc(F)cc1 | 14.6 | – | – | – | – | –
COc1ccc(C(=O)c2sc3nc(-c4ccccc4)ccc3c2N)cc1 | – | – | – | – | – | –
O=C1Nc2ccccc2/C1=N\N=C\C1=C(N2CCOCC2)C(=C\c2ccccc2)/CC1 | – | – | – | – | – | ·
O=C1C(Nc2ccccc2)=C(NS(=O)(=O)c2ccccc2)C(=O)c2ccccc21 | – | – | – | – | – | 50.2
Cc1c(N=NC2=C(O)CCCC2=O)c(=O)n(-c2ccccc2)n1C | – | 49.3 | – | – | – | 69.9
CCCC(C)(C)C(=O)N1CCC1(C)C(=O)NS(=O)(=O)c1ccccc1Cl (stereo not drawn) | – | – | · | – | · | ·
CN[C@@H]1[C@H](O)[C@H](NC)[C@H]2O[C@@]3(O)C(=O)C[C@@H](C)O[C@H]3O[C@@H]2[C@H]1O | 16 | – | – | – | – | –
O=S(=O)(c1ccc2nc(-c3ccccc3)[nH]c2c1)N1CCN(c2cccc(Cl)c2)CC1 | – | – | – | – | – | –
CC(=O)N1N=C(c2cccc([N+](=O)[O-])c2)OC1c1ccccc1Cl (stereo not drawn) | – | – | – | – | – | 50
COc1cc2c(cc1OC)C(c1ccc(-c3cc(Cl)ccc3Cl)o1)=NCC2 | – | – | – | 61.7 | – | –
COc1ccc(N2CSC3=C(C#N)C(c4cc(OC)c(OC)cc4OC)CC(=O)N3C2)c(OC)c1 (stereo not drawn) | – | – | – | – | 24.8 | –
COc1ccc(-c2cc(C(=O)N3CCN(c4ccccc4)CC3)no2)cc1 | – | – | – | – | – | –
O=C1c2[nH]nc(-c3ccccc3O)c2C(c2cccc(Cl)c2)N1Cc1ccco1 (stereo not drawn) | 15 | – | – | – | – | –
CCCCOCCCNC(=O)C[C@@H]1C[C@@]2(C(=O)OCC)CCC=C2N(Cc2ccccc2)C1=O | – | – | · | – | · | ·
O=C(Nc1ccccc1)c1cc(C2CCCCN2C(=O)CCc2ccccc2)on1 (stereo not drawn) | – | – | · | – | · | ·
NC(=O)CC(NC(=O)c1ccc(Cl)cc1)C(=O)NCCc1ccc(S(N)(=O)=O)cc1 (stereo not drawn) | – | – | – | – | – | –
COC(=O)c1ccccc1NC1=C/C(=N\S(=O)(=O)c2cccs2)c2ccccc2C1=O | – | 42.5 | – | – | – | 54.0
COc1cc(OC)nc(C(NC(=O)C2CCN(Cc3c[nH]c4ccccc34)CC2)c2ccc(Cl)cc2)n1 (stereo not drawn) | – | – | · | – | · | ·
COc1cc(/C=C2/C(=O)N(c3ccc(Br)cc3)N=C2C)cc([N+](=O)[O-])c1O | · | · | 48.2 | · | – | ·
CN(C(=O)CSc1nc(-c2ccccc2)cn1N)C(c1ccccc1)c1ccccc1 | – | – | – | 36 | – | –
C[C@@H]1CN([C@@H](C)CO)S(=O)(=O)c2ccc(Br)cc2O[C@H]1CN(C)Cc1ccncc1 | – | – | · | – | · | ·
CCN(CC)CCCN1C(=O)C(O)=C(C(=O)c2ccco2)C1c1ccc(OC(C)C)cc1 (stereo not drawn) | – | – | – | – | – | 92.6
